A selection: hits, their analogues and other compounds. The true share with any hit is near 2%.
VLA-4 inh: inhibition in a human VLA-4 binding assay. 330,000 tested, 0.2% active. P13612. VLA-4 expressing cells, ligand binding flow cytometry. AID 2557. inhibition, % (about 7 µM as worked out from the volumes in the protocol); in the data active means inhibition above about 50%
ABCB6 inh MLPCN: inhibitors of human ABC transporter ABCB6. Q9NP58. K562-ABCB6 porphyrin accumulation, flow cytometry, 1 h; stronger effect = lower value. fluorescence ratio to DMSO, % at 10 µM. 360,000 tested, 0.19% active. AID 602162;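 active means fluorescence ratio to DMSO below 75%, the collection mean minus 3 SD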;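 further: signal is porphyrin accumulated inside mitochondria; 100% equals median channel fluorescence of DMSO control wells; lower ratio means ABCB6 inhibition with less porphyrin fluorescence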
FGF22 binding: FGF22 (human) thermal shift binding; 340,000 tested, 1.5% active; AID 651658; recombinant FGF22 thermal shift, SYPRO orange fluorescence; percent of sucrose octasulfate shift, DMSO zero; Q9HCT0; activity (Tm shift, normalised), % at 9.99 µM;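 active means mean Tm shift, scaled 0 neutral to 100 positive control, at about 1.3% or above, every replicate too, limit read from the data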
Target sequence (Q9HCT0 whole entry, looked up): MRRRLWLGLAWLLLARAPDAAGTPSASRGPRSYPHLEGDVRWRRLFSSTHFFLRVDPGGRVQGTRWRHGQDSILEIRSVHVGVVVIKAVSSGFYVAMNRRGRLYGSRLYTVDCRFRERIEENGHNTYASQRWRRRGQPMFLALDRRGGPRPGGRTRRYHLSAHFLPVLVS
DAGLB inh: blocks human DAGLB lipase activity. Q8NCG7. HEK293T DAGLB membrane lysate, EnzChek fluorogenic substrate. inhibition, % at 5.17 µM. 340,000 tested, 0.059% active. AID 504411; in the data active means inhibition above about 34%;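 further: 0% = enzyme with vehicle and 100% = wells lacking enzyme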
Granule exo inh: blocks lytic granule exocytosis. inhibition, % at 10 µM. 360,000 tested, 0.66% active. TALL-104 LAMP-1 surface exposure, flow cytometry; cells stimulated with thapsigargin and PMA;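 active means inhibition above about 55%, limit read from the data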
MT1-MMP act inh: inhibitors of human MT1-MMP activation; P50281; HT1080 RFP-PRO-GFP cells, GFP/RFP ratio fluorescence, overnight; percent of plate control window, DMSO zero; GFP/RFP ratio change, % at 20 µM; 360,000 tested, 0.061% active; AID 651647;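 active means GFP/RFP ratio change of at least 30% with cell ATP level not reduced by more than half and red fluorescence within 50% of control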
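Material: RFP-PRO-GFP reporter HT1080 cells. Dosing: single-point 20 µM compound, 1% DMSO. Controls: DMSO and RFP-L50D-GFP cell wells. Timing: cells overnight before dosing, compound overnight, 37 °C, 5% CO2. Measure: GFP/RFP fluorescence ratio.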
Numbers without * were called inactive; x = no result given.

SMILES | VLA-4 inh | ABCB6 inh MLPCN | FGF22 binding | DAGLB inh | Granule exo inh | MT1-MMP act inh
Cc1ccc(C2=CC(c3ccccc3)n3ncnc3N2)cc1 (centres undefined) | 14 | 98 | 0 | -1 | 68* | -6
O=C(COC(=O)c1ccccc1NCCO)NCC1CCCCC1 | -10 | 96 | 0 | 1 | -2 | 0
Cc1ccc(S(=O)(=O)Nc2nc(C)c(C(=O)NN)s2)cc1 | -2 | 101 | 0 | 5 | 7 | -1
CCS(=O)(=O)N1CCC2(CC1)CN(C(=O)c1ccc(F)cc1)[C@@H](CO)c1[nH]c3cc(OC)ccc3c12 | x | x | 0 | x | x | x
NNC(=O)c1nc[nH]c1C(=O)Nc1ccccn1 | 18 | 99 | 43* | -1 | 0 | 6
C[C@H](CO)N1C[C@H](C)[C@H](CN(C)C(=O)c2ccccn2)Oc2cc(C#Cc3ccccc3)ccc2S1(=O)=O | x | x | 1 | x | x | x
O=C(C[C@@H]1CC[C@H]2[C@@H](COC[C@H](O)CN2S(=O)(=O)c2cccc(Cl)c2)O1)Nc1ccc(-c2ccccc2)cc1 | x | x | 2.7* | x | x | x
Cc1cc(C)n(-c2nc(N(c3ccccc3)c3ccccc3)nc(-n3nc(C)cc3C)n2)n1 | 24 | 94 | x | 0 | 88* | 1
CC(=O)Nc1cccc(NC(=O)Nc2ccc(C(C)=O)cc2)c1 | 35 | 100 | x | 0 | -2 | 2
COc1cc(-c2nc3cccc(C)n3c2NCC2CCCO2)ccc1O (centres undefined) | 9 | 94 | 43* | 0 | -2 | 8
CN1CCc2c1nc1ccccc1c2N=C1CCCN1Cc1ccccc1 | -5 | 95 | 43* | 4 | 7 | 3
Fc1ccc(/C=N/Nc2ccccn2)cc1 | -4 | 99 | 44* | -1 | 1 | 0
CC12CC(O)C3C(CCC4=CC(=O)CCC43C)C1CCC2=CCO (centres undefined) | x | 86 | 43* | 2 | 0 | -1
COC(=O)c1cccc(-n2sc3ccccc3c2=O)c1 | 0 | 103 | 0 | -1 | 4 | -4
C[C@H]1CN([C@@H](C)CO)C(=O)Cc2cc(N(C)C)ccc2O[C@@H]1CN(C)C(=O)Nc1cccc2ccccc12 | x | x | -2 | x | x | x
O=C(CN1C(=O)CC(c2ccccc2)Sc2ccccc21)NCC1CCCO1 (centres undefined) | 4 | 109 | 43* | -3 | -10 | 0
O=C(Nc1ccc(OC(F)(F)C(F)F)c(NC(=O)c2ccc(F)cc2)c1)c1ccc(F)cc1 | -15 | 95 | x | -7 | 2 | 7
Cc1sc2ncnc(Nc3ccc(N4CCOCC4)cc3)c2c1-c1ccccc1 | -6 | 91 | 0 | -3 | -3 | -9
Cc1cccc(S(=O)(=O)N2C[C@H]3[C@@H](c4ccccc42)[C@@H](CO)N3CC2CCOCC2)c1 | x | x | -1 | x | x | x
NS(=O)(=O)c1ccc(CCNc2ccn3nc(-c4ccccc4)cc3n2)cc1 | x | 103 | 0 | x | 1 | 0
O=C(COC(=O)c1ccc(Cl)c([N+](=O)[O-])c1)NC1CCCC1 | 8 | 94 | 0 | -2 | -6 | -1
CCOC(=O)C1CCN(C(=O)CCN2C(=O)C3C4C=CC(C4)C3C2=O)CC1 (centres undefined) | 14 | 95 | x | -1 | -3 | 3
O=C(N[C@@H]1CC[C@H](CCNS(=O)(=O)c2cccc(Cl)c2)O[C@@H]1CO)c1ccncc1 | x | x | 0 | x | x | x
Cc1noc(C)c1S(=O)(=O)Nc1ccc2c(c1)C(=O)N([C@@H](C)CO)C[C@H](C)[C@@H](CN(C)C(=O)NC(C)C)O2 | x | x | 0 | x | x | x
CC(N=Cc1cc([N+](=O)[O-])ccc1O)c1ccccc1 (centres undefined) | -10 | 104 | 44* | 8 | 0 | 4
SMILES | VLA-4 inh | ABCB6 inh MLPCN | FGF22 binding | DAGLB inh | Granule exo inh | MT1-MMP act inh
C[C@H](CO)N1C[C@H](C)[C@@H](CN(C)C(=O)Nc2ccc(F)cc2)Oc2ccc(NC(=O)CCCCCC(=O)Nc3ccccc3N)cc2C1=O | x | x | 0 | x | x | x
Nc1ccc(NC(=O)c2ccco2)c(Cl)c1 | 14 | 95 | 44* | -1 | 3 | -5
CCn1c(/C=C/c2ccccc2)nc2ccccc2c1=O | 4 | 97 | 44* | -6 | -4 | -1
CNC[C@@H]1Oc2c(NS(C)(=O)=O)cccc2C(=O)N([C@H](C)CO)C[C@@H]1C | x | x | 0 | x | x | x
Cc1ccc(S(=O)(=O)N2CCOCC2)cc1C(=O)Nc1nc(-c2ccccn2)cs1 | 3 | 95 | 0 | 1 | -11 | 4
O=S(=O)(Nc1ncnc2scc(-c3ccc(F)cc3)c12)c1cc(F)ccc1F | -9 | 93 | 2.8* | 8 | 3 | -5
C[C@@H]1CN([C@@H](C)CO)C(=O)c2cc(NS(C)(=O)=O)ccc2O[C@H]1CN(C)S(=O)(=O)c1ccc(F)cc1 | x | x | 0 | x | x | x
CC1CCN(c2ccccc2NC(=S)NC(=O)c2ccco2)CC1 | 7 | 98 | x | -11 | -3 | -11
COc1ccc(-c2nc(N)ncc2-c2ccccc2)c(O)c1 | 19 | 96 | 1 | -3 | 6 | -1
O=C1C=C(c2ccccc2)C(=O)N1Nc1ccccc1 | 17 | 97 | x | -2 | 59* | 1
COc1ccc(CN=C2NN=C(c3cccc(OC)c3)CS2)cc1 | 1 | 93 | 43* | 1 | 0 | -1
Cc1ccc(SC2CC(=O)N(c3ccc4c(c3)OCCO4)C2=O)cc1 (centres undefined) | -8 | 101 | 43* | -4 | -1 | -1
Cc1noc(C)c1S(=O)(=O)N(C)C[C@@H]1OCCCC[C@@H](C)Oc2ccc(NC(=O)Nc3cccc4ccccc34)cc2C(=O)N([C@H](C)CO)C[C@H]1C | x | x | 0 | x | x | x
C[C@@H]1CCCCO[C@H](CN(C)C(=O)C2CCCCC2)[C@H](C)CN([C@H](C)CO)C(=O)c2cc(NS(=O)(=O)c3cn(C)cn3)ccc2O1 | x | x | 1 | x | x | x
O=C(CSc1ncnc2sccc12)Nc1ccccc1F | -14 | 102 | 0 | -2 | 1 | 0
C[C@@H]1CN([C@@H](C)CO)C(=O)c2c(c3ccccc3n2C)-c2ccccc2CO[C@H]1CN(C)C(=O)CCC(F)(F)F | x | x | 0 | x | x | x
CC(C)c1ccc(NC(=O)CN2C(=O)NC(Cc3c[nH]c4ccccc34)C2=O)cc1 (centres undefined) | 5 | 98 | 0 | 2 | 4 | 1
CCOP(=O)(OCC)c1nc(-c2ccccc2Cl)oc1N1CCOCC1 | 5 | 100 | 45* | 0 | -1 | -1
Cc1cccc(CSCCNC(=O)CCSc2ccccc2)c1 | 6 | 102 | 44* | -8 | 0 | 3
